These results are taken from article PMC12679430 (RSC Advances, 2025).

A value given as a limit tells only on which side of the number the result lay.

One data set deals with Hela cells. As to the kind of experiment: Antiproliferative assay. The data set is classed as cell-based. The following applies: Homo sapiens, 72 h, read-out: Antiproliferative IC50, Hela.
The subject of a further data set is SiHa cells. As to the kind of experiment: Antiproliferative assay. The data set is classed as cell-based. The following applies: Homo sapiens, 72 h, read-out: Antiproliferative IC50, SiHa.
In data set [1] the test system is human normal cervical epithelial cells (HcerEpic). Kind of data set: Toxicity in normal cervical epithelial cells. Format: cell-based. The settings on record: Epithelial cell, read-out: IC50, HcerEpic. In a few lines:
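Cells grown in IMDM with 20% FBS, 100 U/mL penicillin and 100 µg mL−1 streptomycin at 37 °C, humidified 5% CO2. Serially diluted test compound applied for 72 h. Alamar blue (1 mM stock solution) then added for another 5–6 h, with the signal read at 530/590 nm. Data normalised to DMSO vehicle, mean of three independent measurements, and IC50 fitted from the curves.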

Data set [2] in a line: Microsomal stability assay. Format: in vitro ADME. The settings on record: human, human liver microsomes, pH 7.4. (Liver microsomes are a subcellular fraction often used to study metabolism.)
The conditions of data set [3]: in clinical; cited from earlier work.

As a reminder, the IC50 is the concentration that gives 50% inhibition. One may read the half-life as how long it takes for the measured level to halve. Higher therefore signals slow loss. On to `O=C(CCCCCCNC(=O)c1cnc(N(c2ccccc2)c2ccccc2)nc1)NO` [ACY1215], for which the IC50 in the data set with Hela cells was 6.8 ± 0.35 µM; with SiHa cells, 11.3 ± 0.8 µM; in data set [1], over 50 µM. In data set [2], the half-life at 0.5 µM was 6.7 h.
`O=C(NO)c1ccc(CN(c2cnccn2)c2cnccn2)cc1` [KA2507]: in data set [3], the dose-limiting toxicities result is “no dose-limiting toxicities”.
